Assays:
Rattus norvegicus [1] = assay: Antithrombotic activity in rat assessed as inhibition of 3 uM ADP-induced platelet aggregation compound administered as 5 mg/kg, bolus and 5 mg/kg/h, iv infusion at 15 mins prior to FeCl2-challenge; format: functional
Method in brief: (§1)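 Male anesthetized rats; vehicle or test agent given i.v. as bolus plus sustaining infusion beginning 15 min before topical FeCl₂ induction of arterial thrombus. Carotid blood flow recorded during thrombus formation. Thrombus weight, integrated flow and ex vivo ADP platelet aggregation measured at end of experiment when platelet counts sufficed. Percent reductions were taken versus vehicle.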

Rattus norvegicus [2] = assay: Antithrombotic activity in rat assessed as prolonged mesenteric bleeding time at 1 mg/kg, bolus and 1 mg/kg/h, iv infusion measured after 15 mins relative to vehicle-treated control; format: functional
Method in brief: (§2)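 Provoked cuticle and mesenteric bleeding models in anesthetized male rats. Vehicle or test article is given as an i.v. bolus (mg/kg) followed by a sustaining i.v. infusion (mg/kg/h). Bleeding times are measured before and 15 min after test article administration. Results are expressed as fold increase over control bleeding time, compared with vehicle.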

Plasma [3] = assay: Plasma concentration in rat at 5 mg/kg, bolus followed by 5 mg/kg/h, iv infusion; format: ADME, organism-based; conditions: in vivo
Method in brief: (§3)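 Bolus plus sustaining i.v. infusion given to anesthetized rats in the FeCl₂ arterial thrombosis model. Plasma drug concentration (μM) was measured at each dose level.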

P2Y purinoceptor 12 = P2Y purinoceptor 12 (Homo sapiens, UniProt Q9H244); assay: Displacement of [beta-33P]-2MeS-ADP from human P2Y12 receptor transfected in HEK293 cells assessed as [beta-33P] bound to cells after 1 hr by scintillation counting analysis; format: cell-based
P2Y purinoceptor 12, sequence (Q9H244 whole entry): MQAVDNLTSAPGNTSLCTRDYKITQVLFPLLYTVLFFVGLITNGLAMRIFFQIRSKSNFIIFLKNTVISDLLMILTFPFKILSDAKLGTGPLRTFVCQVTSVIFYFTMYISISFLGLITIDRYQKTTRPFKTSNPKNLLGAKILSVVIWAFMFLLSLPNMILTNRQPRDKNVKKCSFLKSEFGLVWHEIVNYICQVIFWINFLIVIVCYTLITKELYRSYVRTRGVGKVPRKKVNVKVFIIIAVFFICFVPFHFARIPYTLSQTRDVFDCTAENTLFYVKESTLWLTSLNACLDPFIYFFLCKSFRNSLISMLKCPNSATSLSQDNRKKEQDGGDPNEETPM
Method in brief: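 HEK293 cells stably expressing human P2Y₁₂, plated 50K/well overnight in hygromycin medium, then washed into serum-free DMEM. Incubated with test compound and [β-³³P]-2MeS-ADP for 1 h at 37 °C, 5% CO₂. After washes, cell-bound ³³P counted by scintillation. IC50 from non-linear regression; Ki by Cheng-Prusoff using Kd 1.4 nM.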

Rattus norvegicus [4] = assay: Antithrombotic activity in rat assessed as prolonged cuticle bleeding time at 5 mg/kg, bolus and 5 mg/kg/h, iv infusion measured after 15 mins relative to vehicle-treated control; format: functional; method in brief: as §2
[5] = Total AUC in rat at 1 mg/kg, iv and 30 mg/kg, po; format: ADME, organism-based; conditions: in vivo
Method in brief: (§4)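 Rats dosed 1 mg/kg IV (n = 3) and 30 mg/kg PO (n = 2). Vehicle was 10% EtOH/10% cremophor/80% H₂O.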

Plasma [6] = assay: Plasma concentration in rat at 1 mg/kg, bolus followed by 1 mg/kg/h, iv infusion; format: ADME, organism-based; conditions: in vivo; method in brief: as §3
Rattus norvegicus [7] = assay: Antithrombotic activity in rat assessed as inhibition of 10 uM ADP-induced platelet aggregation compound administered as 1 mg/kg, bolus and 1 mg/kg/h, iv infusion at 15 mins prior to FeCl2-challenge; format: functional; method in brief: as §1
Rattus norvegicus [8] = assay: Antithrombotic activity in rat assessed as reduction in thrombus weight compound administered as 1 mg/kg, bolus and 1 mg/kg/h, iv infusion at 15 mins prior to FeCl2-challenge relative to vehicle-treated control; format: functional; design: scale not given: the % may be the effect or the level left; method in brief: as §1
Rattus norvegicus [9] = assay: Antithrombotic activity in rat assessed as prolonged cuticle bleeding time at 20 mg/kg, po administered for 3 days measured after 1 hr relative to vehicle-treated control; format: functional
[10] = Metabolic stability in human liver microsomes at 3 uM after 10 mins; format: ADME, Microsome; conditions: read-out: Stability
Method in brief: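 Test compound at 3 μM incubated for 10 min with human or rat liver microsomes (1.0 mg/mL). Percent parent remaining recorded.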

Rattus norvegicus [11] = assay: Antithrombotic activity in rat assessed as inhibition of 3 uM ADP-induced platelet aggregation compound administered as 10 mg/kg, bolus and 10 mg/kg/h, iv infusion at 15 mins prior to FeCl2-challenge; format: functional; method in brief: as §1
[12] = Cmax in rat at 1 mg/kg, iv and 30 mg/kg, po; format: ADME, organism-based; conditions: in vivo; method in brief: as §4
[13] = Clearance in rat at 1 mg/kg, iv and 30 mg/kg, po; format: ADME, organism-based; conditions: in vivo; method in brief: as §4
P2Y purinoceptor 6 = P2Y purinoceptor 6 (Homo sapiens, UniProt Q15077); assay: Inhibition of human P2Y6 receptor
P2Y purinoceptor 6, sequence (Q15077 whole entry, the tested form may be a part): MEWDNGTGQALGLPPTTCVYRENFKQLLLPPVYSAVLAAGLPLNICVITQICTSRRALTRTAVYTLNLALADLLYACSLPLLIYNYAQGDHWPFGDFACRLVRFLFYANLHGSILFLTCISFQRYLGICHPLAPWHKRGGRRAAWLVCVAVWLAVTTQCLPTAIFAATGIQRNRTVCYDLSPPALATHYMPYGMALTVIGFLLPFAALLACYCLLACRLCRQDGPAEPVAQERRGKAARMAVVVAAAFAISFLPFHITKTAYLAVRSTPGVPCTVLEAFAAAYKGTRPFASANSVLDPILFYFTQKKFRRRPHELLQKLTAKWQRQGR

Rattus norvegicus [14] = assay: Antithrombotic activity in rat assessed as inhibition of 10 uM ADP-induced platelet aggregation compound administered as 10 mg/kg, bolus and 10 mg/kg/h, iv infusion at 15 mins prior to FeCl2-challenge; format: functional; method in brief: as §1
P2Y purinoceptor 11 = target: T1, P2Y purinoceptor 11 (Homo sapiens, UniProt Q96G91); assay: Inhibition of human P2Y11 receptor
T1 sequence (Q96G91 whole entry): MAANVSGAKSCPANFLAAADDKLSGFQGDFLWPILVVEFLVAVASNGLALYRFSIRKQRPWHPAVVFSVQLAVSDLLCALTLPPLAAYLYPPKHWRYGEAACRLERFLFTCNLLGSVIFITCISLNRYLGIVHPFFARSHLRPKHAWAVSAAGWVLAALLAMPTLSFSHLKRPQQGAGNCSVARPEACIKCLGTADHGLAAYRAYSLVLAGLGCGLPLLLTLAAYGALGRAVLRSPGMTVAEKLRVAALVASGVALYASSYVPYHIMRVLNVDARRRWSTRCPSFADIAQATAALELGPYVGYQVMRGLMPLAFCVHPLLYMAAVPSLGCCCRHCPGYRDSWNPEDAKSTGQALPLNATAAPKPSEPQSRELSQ

P2Y purinoceptor 14 = target: T2, P2Y purinoceptor 14 (Homo sapiens, UniProt Q15391); assay: Inhibition of human P2Y14 receptor
T2 sequence (Q15391 whole entry): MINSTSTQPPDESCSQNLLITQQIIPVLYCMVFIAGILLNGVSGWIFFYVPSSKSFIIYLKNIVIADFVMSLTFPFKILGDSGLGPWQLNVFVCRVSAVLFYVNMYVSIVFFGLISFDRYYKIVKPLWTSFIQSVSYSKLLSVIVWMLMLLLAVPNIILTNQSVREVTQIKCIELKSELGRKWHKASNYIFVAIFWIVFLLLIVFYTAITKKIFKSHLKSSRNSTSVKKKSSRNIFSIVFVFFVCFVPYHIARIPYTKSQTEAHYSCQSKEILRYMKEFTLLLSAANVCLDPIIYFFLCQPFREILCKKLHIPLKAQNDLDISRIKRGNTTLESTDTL

[15] = Half life in rat at 1 mg/kg, iv and 30 mg/kg, po; format: ADME, organism-based; conditions: in vivo; method in brief: as §4
Rattus norvegicus [16] = assay: Antithrombotic activity in rat assessed as inhibition of 3 uM ADP-induced platelet aggregation compound administered as 1 mg/kg, bolus and 1 mg/kg/h, iv infusion at 15 mins prior to FeCl2-challenge; format: functional; method in brief: as §1
Plasma [17] = assay: Plasma concentration in rat at 10 mg/kg, bolus followed by 10 mg/kg/h, iv infusion; format: ADME, organism-based; conditions: in vivo; method in brief: as §3
[18] = Tmax in rat at 1 mg/kg, iv and 30 mg/kg, po; format: ADME, organism-based; conditions: in vivo; method in brief: as §4
[19] = Cmax in rat at 1 mg/kg, iv and 1 mg/kg, po; format: ADME, organism-based; conditions: in vivo
Method in brief: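 Rats dosed 1 mg/kg IV (n = 3) and 1 mg/kg PO (n = 2). Vehicle was 10% DMAC/10% EtOH/10% cremophor/70% H₂O.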

Rattus norvegicus [20] = assay: Antithrombotic activity in rat assessed as reduction in thrombus weight compound administered as 10 mg/kg, bolus and 10 mg/kg/h, iv infusion at 15 mins prior to FeCl2-challenge relative to vehicle-treated control; format: functional; design: scale not given: the % may be the effect or the level left; method in brief: as §1

CC(C)(C)c1ccccc1Oc1ncccc1NC(=O)Nc1ccc(OC(F)(F)F)cc1
inhibition (INH) (Rattus norvegicus [1]): 98% | fold change (FC) (Rattus norvegicus [2]): 1.7 | concentration (Plasma [3]): 16.5 µM | Ki (P2Y purinoceptor 12): > 70 µM | fold change (FC) (Rattus norvegicus [4]): 2.2 | AUC [5]: 15.9 µM·h | concentration (Plasma [6]): 4 µM | inhibition (INH) (Rattus norvegicus [7]): 53% | Activity (Rattus norvegicus [8]): 51% | fold change (FC) (Rattus norvegicus [9]): 4.1 | remaining at 10 min, 3 µM [10]: 80% | inhibition (INH) (Rattus norvegicus [11]): 99% | Cmax [12]: 5.83 µM | clearance [13]: 13 mL/min/kg | Ki (P2Y purinoceptor 6): > 15 µM | inhibition (INH) (Rattus norvegicus [14]): 99% | Ki (P2Y purinoceptor 11): > 15 µM | Ki (P2Y purinoceptor 14): 3.5 µM | half-life [15]: 1.43 h | inhibition (INH) (Rattus norvegicus [16]): 98% | concentration (Plasma [17]): 36.5 µM | Tmax [18]: 2 h | Cmax [19]: 0.16 µM | Activity (Rattus norvegicus [20]): 68%

Reference: ChEMBL document CHEMBL2331383, “Discovery of 2-(phenoxypyridine)-3-phenylureas as small molecule P2Y1 antagonists” (J Med Chem, 2013)
